Results as given in ChEMBL document CHEMBL1933017, “Synthesis and biological evaluation of some thiazolidinones as antimicrobial agents” (2012).
Converted amounts (≈) assume the structure as drawn.

Legend:
Pseudomonas aeruginosa [1] = assay: Antibacterial activity against Pseudomonas aeruginosa […] after 24 hrs by agar streak dilution method; format: functional
Bacillus cereus [2] = assay: Antibacterial activity against Bacillus cereus after 24 hrs by agar streak dilution method; format: functional
Outline: (§1)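 MIC by agar streak dilution. Graded amounts of DMSO stock (100 μg/mL) were mixed into molten sterile nutrient agar and poured 4–5 mm deep. Serial concentrations spanned 3.12–100 µg/mL. Plates were inoculated with about 10⁵ CFU/mL of bacterial suspension and incubated at (37 ± 1) °C for 24 h. Each value is the mean of three independent experiments.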

Shigella flexneri [3] = assay: Antibacterial activity against Shigella flexneri at 100 ug/disc after 24 hrs by disc diffusion method; format: functional; settings: read-out: DIZ
Outline: (§2)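 Paper disc diffusion on autoclaved Mueller-Hinton agar poured 5 mm deep. Agar was swab-inoculated with 10⁵ CFU/mL suspension (0.5 McFarland). Discs 6.25 mm across were soaked in compound solution in DMSO (3.12–100 µg/mL) and plates incubated 24 h at (37 ± 1) °C. Read-out was inhibition zone (mm). DMSO control disc; ciprofloxacin or ketoconazole reference, 100 µg/disc. Mean of three independent experiments.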

Aspergillus clavatus [4] = assay: Antifungal activity against Aspergillus clavatus at 100 ug/disc after 24 hrs by disc diffusion method; format: functional; settings: read-out: DIZ; outline: as §2
Klebsiella pneumoniae [5] = assay: Antibacterial activity against Klebsiella pneumoniae […] after 24 hrs by agar streak dilution method; format: functional
Escherichia coli [6] = assay: Antibacterial activity against Escherichia coli at 100 ug/disc after 24 hrs by disc diffusion method; format: functional; settings: read-out: DIZ; outline: as §2
Shigella flexneri [7] = assay: Antibacterial activity against Shigella flexneri after 24 hrs by agar streak dilution method; format: functional; outline: as §1
Candida albicans [8] = assay: Antifungal activity against Candida albicans at 100 ug/disc after 24 hrs by disc diffusion method; format: functional; settings: read-out: DIZ; outline: as §2
Staphylococcus aureus [9] = assay: Antibacterial activity against Staphylococcus aureus at 100 ug/disc after 24 hrs by disc diffusion method; format: functional; settings: read-out: DIZ; outline: as §2
Bacillus cereus [10] = assay: Antibacterial activity against Bacillus cereus at 100 ug/disc after 24 hrs by disc diffusion method; format: functional; settings: read-out: DIZ; outline: as §2
Staphylococcus aureus [11] = assay: Antibacterial activity against Staphylococcus aureus after 24 hrs by agar streak dilution method; format: functional; outline: as §1
Aspergillus niger [12] = assay: Antifungal activity against Aspergillus niger at 100 ug/disc after 24 hrs by disc diffusion method; format: functional; settings: read-out: DIZ; outline: as §2
Candida albicans [13] = assay: Antifungal activity against Candida albicans after 48 hrs by agar streak dilution method; format: functional
Outline: (§3)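 Fungal MIC by agar streak dilution on Sabouraud dextrose agar, poured 4–5 mm deep. Compound from a DMSO stock (100 μg/mL) was incorporated at serial concentrations of 3.12–100 µg/mL. Plates were inoculated with about 10⁵ CFU/mL of suspension and incubated at (37 ± 1) °C for 48 h. Each value is the mean of three independent experiments.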

Salmonella typhi [14] = assay: Antibacterial activity against Salmonella Typhi at 100 ug/disc after 24 hrs by disc diffusion method; format: functional, Salmonella enterica subsp. enterica serovar Typhi; settings: Salmonella enterica, read-out: DIZ
Outline: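 Paper disc diffusion on Mueller-Hinton agar poured 5 mm deep; 10⁵ CFU/mL suspension (0.5 McFarland) swabbed over surface. 6.25 mm filter paper discs soaked in compound in DMSO, incubated 24 h at (37 ± 1) °C; inhibition zone diameter in mm. DMSO disc as blank; ciprofloxacin 100 µg/disc as reference. Mean of three independent experiments.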

Aspergillus fumigatus [15] = assay: Antifungal activity against Aspergillus fumigatus at 100 ug/disc after 24 hrs by disc diffusion method; format: functional; settings: read-out: DIZ; outline: as §2
Klebsiella pneumoniae [16] = assay: Antibacterial activity against Klebsiella pneumoniae at 100 ug/disc after 24 hrs by disc diffusion method; format: functional; settings: read-out: DIZ; outline: as §2
Aspergillus fumigatus [17] = assay: Antifungal activity against Aspergillus fumigatus after 48 hrs by agar streak dilution method; format: functional; outline: as §3
Salmonella typhi [18] = assay: Antibacterial activity against Salmonella Typhi after 24 hrs by agar streak dilution method; format: functional, Salmonella enterica subsp. enterica serovar Typhi; settings: Salmonella enterica
Outline: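 Agar streak dilution: DMSO stock (100 µg/mL) graded into molten sterile nutrient agar, poured 4–5 mm deep and solidified. Plates carry serial dilutions spanning 3.12–100 µg/mL. Applied ~10⁵ CFU/mL suspension, then incubated 24 h at (37 ± 1) °C. MIC read as the lowest inhibitory concentration; each value is the mean of three independent experiments.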

Pseudomonas aeruginosa [19] = assay: Antibacterial activity against Pseudomonas aeruginosa at 100 ug/disc after 24 hrs by disc diffusion method; format: functional; settings: read-out: DIZ; outline: as §2
Escherichia coli [20] = assay: Antibacterial activity against Escherichia coli after 24 hrs by agar streak dilution method; format: functional; outline: as §1
Proteus vulgaris [21] = assay: Antibacterial activity against Proteus vulgaris after 24 hrs by agar streak dilution method; format: functional; outline: as §1
Proteus vulgaris [22] = assay: Antibacterial activity against Proteus vulgaris at 100 ug/disc after 24 hrs by disc diffusion method; format: functional; settings: read-out: DIZ; outline: as §2
Aspergillus clavatus [23] = assay: Antifungal activity against Aspergillus clavatus after 48 hrs by agar streak dilution method; format: functional; outline: as §3
Aspergillus niger [24] = assay: Antifungal activity against Aspergillus niger after 48 hrs by agar streak dilution method; format: functional; outline: as §3

SMILES | MIC (Pseudomonas aeruginosa [1]) | MIC (Bacillus cereus [2]) | zone of inhibition at 100 µg/disc (Shigella flexneri [3]) | zone of inhibition at 100 µg/disc (Aspergillus clavatus [4]) | MIC (Klebsiella pneumoniae [5]) | zone of inhibition at 100 µg/disc (Escherichia coli [6]) | MIC (Shigella flexneri [7]) | zone of inhibition at 100 µg/disc (Candida albicans [8]) | zone of inhibition at 100 µg/disc (Staphylococcus aureus [9]) | zone of inhibition at 100 µg/disc (Bacillus cereus [10]) | MIC (Staphylococcus aureus [11]) | zone of inhibition at 100 µg/disc (Aspergillus niger [12]) | MIC (Candida albicans [13]) | zone of inhibition at 100 µg/disc (Salmonella typhi [14]) | zone of inhibition at 100 µg/disc (Aspergillus fumigatus [15]) | zone of inhibition at 100 µg/disc (Klebsiella pneumoniae [16]) | MIC (Aspergillus fumigatus [17]) | MIC (Salmonella typhi [18]) | zone of inhibition at 100 µg/disc (Pseudomonas aeruginosa [19]) | MIC (Escherichia coli [20]) | further results
CCN1CCN(CC2SC(c3ccccc3C(=O)O)N(c3ccc(Nc4nc(Oc5cc(=O)n(C)c6ccccc56)nc(N(C)C)n4)cc3)C2=O)CC1 (centres undefined) | 100 µg/mL (≈ 136 µM) | 50 µg/mL (≈ 67.9 µM) | 15 mm | 17 mm | 50 µg/mL (≈ 67.9 µM) | 18 mm | 100 µg/mL (≈ 136 µM) | 17 mm | 21 mm | 21 mm | 100 µg/mL (≈ 136 µM) | 15 mm | 100 µg/mL (≈ 136 µM) | 13 mm | 11 mm | 16 mm | 100 µg/mL (≈ 136 µM) | 100 µg/mL (≈ 136 µM) | 13 mm | 50 µg/mL (≈ 67.9 µM) | MIC (Proteus vulgaris [21]): 100 µg/mL (≈ 136 µM); zone of inhibition at 100 µg/disc (Proteus vulgaris [22]): 12 mm; MIC (Aspergillus clavatus [23]): 100 µg/mL (≈ 136 µM); MIC (Aspergillus niger [24]): 100 µg/mL (≈ 136 µM)
CCN1CCN(CC2SC(c3ccc(Cl)cc3)N(c3ccc(Nc4nc(Oc5cc(=O)n(C)c6ccccc56)nc(N(C)C)n4)cc3)C2=O)CC1 (centres undefined) | 50 µg/mL (≈ 68.8 µM) | 6.25 µg/mL (≈ 8.61 µM) | 26 mm | 23 mm | 6.25 µg/mL (≈ 8.61 µM) | 27 mm | 12.5 µg/mL (≈ 17.2 µM) | 27 mm | 26 mm | 28 mm | 6.25 µg/mL (≈ 8.61 µM) | 26 mm | 12.5 µg/mL (≈ 17.2 µM) | 20 mm | 26 mm | 26 mm | 12.5 µg/mL (≈ 17.2 µM) | 50 µg/mL (≈ 68.8 µM) | 23 mm | 12.5 µg/mL (≈ 17.2 µM) | MIC (Proteus vulgaris [21]): 25 µg/mL (≈ 34.4 µM); zone of inhibition at 100 µg/disc (Proteus vulgaris [22]): 25 mm; MIC (Aspergillus clavatus [23]): 12.5 µg/mL (≈ 17.2 µM); MIC (Aspergillus niger [24]): 25 µg/mL (≈ 34.4 µM)
CCN1CCN(CC2SC(c3ccc(C)cc3)N(c3ccc(Nc4nc(Oc5cc(=O)n(C)c6ccccc56)nc(N(C)C)n4)cc3)C2=O)CC1 (centres undefined) | 6.25 µg/mL (≈ 8.85 µM) | 50 µg/mL (≈ 70.8 µM) | 24 mm | 26 mm | 50 µg/mL (≈ 70.8 µM) | 24 mm | 50 µg/mL (≈ 70.8 µM) | 23 mm | 26 mm | 24 mm | 50 µg/mL (≈ 70.8 µM) | 21 mm | 50 µg/mL (≈ 70.8 µM) | 23 mm | 24 mm | 24 mm | 50 µg/mL (≈ 70.8 µM) | 50 µg/mL (≈ 70.8 µM) | 26 mm | 25 µg/mL (≈ 35.4 µM) | MIC (Proteus vulgaris [21]): 6.25 µg/mL (≈ 8.85 µM); zone of inhibition at 100 µg/disc (Proteus vulgaris [22]): 27 mm; MIC (Aspergillus clavatus [23]): 25 µg/mL (≈ 35.4 µM); MIC (Aspergillus niger [24]): 100 µg/mL (≈ 142 µM)
CCN1CCN(CC2SC(c3ccc([N+](=O)[O-])cc3)N(c3ccc(Nc4nc(Oc5cc(=O)n(C)c6ccccc56)nc(N(C)C)n4)cc3)C2=O)CC1 (centres undefined) | 100 µg/mL (≈ 136 µM) | 50 µg/mL (≈ 67.9 µM) | 22 mm | 21 mm | 50 µg/mL (≈ 67.9 µM) | 24 mm | 50 µg/mL (≈ 67.9 µM) | 17 mm | 22 mm | 22 mm | 50 µg/mL (≈ 67.9 µM) | 23 mm | 100 µg/mL (≈ 136 µM) | 22 mm | 20 mm | 23 mm | 100 µg/mL (≈ 136 µM) | 100 µg/mL (≈ 136 µM) | 18 mm | 100 µg/mL (≈ 136 µM) | MIC (Proteus vulgaris [21]): 50 µg/mL (≈ 67.9 µM); zone of inhibition at 100 µg/disc (Proteus vulgaris [22]): 25 mm; MIC (Aspergillus clavatus [23]): 100 µg/mL (≈ 136 µM); MIC (Aspergillus niger [24]): 50 µg/mL (≈ 67.9 µM)
CCN1CCN(CC2SC(c3ccc(O)cc3)N(c3ccc(Nc4nc(Oc5cc(=O)n(C)c6ccccc56)nc(N(C)C)n4)cc3)C2=O)CC1 (centres undefined) | 100 µg/mL (≈ 141 µM) | 50 µg/mL (≈ 70.6 µM) | 13 mm | 21 mm | 50 µg/mL (≈ 70.6 µM) | 16 mm | 100 µg/mL (≈ 141 µM) | 19 mm | 23 mm | 20 mm | 25 µg/mL (≈ 35.3 µM) | 18 mm | 100 µg/mL (≈ 141 µM) | 17 mm | 21 mm | 19 mm | 50 µg/mL (≈ 70.6 µM) | 50 µg/mL (≈ 70.6 µM) | 14 mm | 50 µg/mL (≈ 70.6 µM) | MIC (Proteus vulgaris [21]): 100 µg/mL (≈ 141 µM); zone of inhibition at 100 µg/disc (Proteus vulgaris [22]): 16 mm; MIC (Aspergillus clavatus [23]): 100 µg/mL (≈ 141 µM); MIC (Aspergillus niger [24]): 100 µg/mL (≈ 141 µM)
CCN1CCN(CC2SC(c3ccc(OC)c(OC)c3)N(c3ccc(Nc4nc(Oc5cc(=O)n(C)c6ccccc56)nc(N(C)C)n4)cc3)C2=O)CC1 (centres undefined) | 12.5 µg/mL (≈ 16.6 µM) | 12.5 µg/mL (≈ 16.6 µM) | 22 mm | 24 mm | 50 µg/mL (≈ 66.5 µM) | 24 mm | 50 µg/mL (≈ 66.5 µM) | 23 mm | 23 mm | 24 mm | 25 µg/mL (≈ 33.2 µM) | 21 mm | 50 µg/mL (≈ 66.5 µM) | 25 mm | 26 mm | 23 mm | 25 µg/mL (≈ 33.2 µM) | 25 µg/mL (≈ 33.2 µM) | 24 mm | 25 µg/mL (≈ 33.2 µM) | MIC (Proteus vulgaris [21]): 50 µg/mL (≈ 66.5 µM); zone of inhibition at 100 µg/disc (Proteus vulgaris [22]): 23 mm; MIC (Aspergillus clavatus [23]): 50 µg/mL (≈ 66.5 µM); MIC (Aspergillus niger [24]): 100 µg/mL (≈ 133 µM)
